Assay outcomes deposited in PubChem by Sanford-Burnham Center for Chemical Genomics.
NR1D1 modulator – modulators of Rev-erb alpha DNA binding, primary screen, biochemical, FITC-DNA, fluorescence polarization, uHTS | Nuclear receptor subfamily 1 group D member 1 (Homo sapiens), P20393 | Rev-erbα–FITC-DNA binding, 90 min | activity, % at 10 µM | 0.79% of 370,000 active | AID 1259318, 2017;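 active means activity above about 14%, limit read from the data; passing the limit was not always enough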
aDG glyco act – activators of alpha-DG glycosylation, primary screen, uHTS, Pro5-aDG cells, AlphaScreen; 0.22% of 360,000 active; activation, % at 10 µM; alpha-DG glycosylation AlphaScreen (IIH6); 0% Pro5, 100% B10-LARGE cell signal; AID 624168, 2012;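 active means activation of at least 8% versus controls, or a plate z-score of at least 8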;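 further: Pro5 are CHO cells carrying HIG-tagged alpha-DG that lacks glycosylation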
CSN deneddyl inh – inhibitors of CSN-mediated cullin deneddylation, primary screen, biochemical, fluorescence polarization, uHTS; inhibition, % at 12.5 µM; AID 651999, 2013; Purified CSN, SCF-Nedd8-OG deneddylation; 0.38% of 360,000 active;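 active means pattern-corrected inhibition above about 35%, with an unprinted fluorescence ratio check between 0.5 and 1.5, limit read from the data, passing the limit was not always enough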
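Assay system: HEK293T-derived human Csn5 enzyme; quantity: 0.24 nM enzyme; medium: Tris/NaCl/DTT buffer, pH 7.5; also added: substrate SCFSkp2-Nedd8OG, 10 nM; doses: 12.5 µM compound; schedule: 90 min reaction at room temperature; signal: FP; read-out: % inhibition of substrate cleavage by Csn5; benchmarks: substrate-only high control, full reaction low control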
HNF4A DNA FP – change in binding of human HNF4A to DNA, primary screen, biochemical, fluorescence polarization, FITC-DNA; Hepatocyte nuclear factor 4-alpha (Homo sapiens), P41235; 1 h; activity change, % at 10 µM; 0.3% of 360,000 active; in the data active means activity change above about 30%, passing the limit was not always enough
Target sequence (P41235 whole entry, looked up): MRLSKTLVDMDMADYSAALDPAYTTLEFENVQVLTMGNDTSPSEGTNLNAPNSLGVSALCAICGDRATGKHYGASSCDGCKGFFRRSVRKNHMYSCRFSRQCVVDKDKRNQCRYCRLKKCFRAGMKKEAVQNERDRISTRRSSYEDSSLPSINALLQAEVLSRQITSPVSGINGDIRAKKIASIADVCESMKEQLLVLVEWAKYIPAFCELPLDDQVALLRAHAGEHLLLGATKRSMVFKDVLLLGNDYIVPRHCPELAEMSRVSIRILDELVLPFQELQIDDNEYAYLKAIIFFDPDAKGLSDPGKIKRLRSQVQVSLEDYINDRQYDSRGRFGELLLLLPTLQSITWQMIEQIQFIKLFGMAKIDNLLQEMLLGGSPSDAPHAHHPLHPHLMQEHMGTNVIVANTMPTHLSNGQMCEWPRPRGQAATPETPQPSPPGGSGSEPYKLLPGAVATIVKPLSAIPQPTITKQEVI
Large screens that a line does not name were inactive. An excerpt weighted towards active compounds, which were near 1.5% of everything screened.

O=C(Nc1ccccc1)OCCN1C(=O)CCC12CCC(c1ccccc1)CC2 (stereo not drawn)	none (no result: aDG glyco act, CSN deneddyl inh, HNF4A DNA FP)
O=C1N2Cc3ccccc3C2CS(=O)(=O)N1Cc1ccccc1 (stereo not drawn)	none (no result: aDG glyco act, CSN deneddyl inh, HNF4A DNA FP)
CCn1c(=O)c(C(=O)CN2CCCc3ccccc32)c(N)n(Cc2ccccc2)c1=O	CSN deneddyl inh 48
Cc1ccccc1C(=O)N/N=C/c1ccc([N+](=O)[O-])s1	none
CCNC(=O)CN(C1CCCCC1)S(=O)(=O)c1ccc(F)cc1	HNF4A DNA FP 37
CCOc1ccc(CCNC(=O)CCC(=O)c2cccs2)cc1OCC	none
O=S(=O)(CC1NCc2cc(F)ccc21)NCc1ccc(F)cc1 (stereo not drawn)	none (no result: aDG glyco act, CSN deneddyl inh, HNF4A DNA FP)
COc1ccc(-n2c(Cc3cccs3)nnc2SCC(=O)Nc2cccc3ccccc23)cc1	none (no result: aDG glyco act, CSN deneddyl inh, HNF4A DNA FP)
CCc1cccc(OCC(=O)Nc2ccc(C)c(S(=O)(=O)N3CCCCCC3)c2)c1	none
CC(=O)N[C@@H]1C[C@@H]2O[C@H](CO)CC[C@@H]2O[C@@H]1CCc1ccc(-c2ccc(F)cc2)cc1	none (no result: aDG glyco act, CSN deneddyl inh, HNF4A DNA FP)
O=C(Nc1ccccc1N1CCCC1)c1ccccc1F	HNF4A DNA FP 38
O=C(N/N=C/c1ccc([N+](=O)[O-])s1)C(O)c1ccccc1 (stereo not drawn)	aDG glyco act 11
C#CCOCCOCCOCCNc1nc(N2CCN(C(=O)CCCCCCCCCCNC(=O)[C@H](CCCCN)n3cc(CCO)nn3)CC2)nc(N2CCN(C(=O)CCCCCCCCCCNC(=O)[C@H](CCCN=C(N)N)n3cc(C[C@@H](C)CC)nn3)CC2)n1	CSN deneddyl inh 109 (no result: NR1D1 modulator)
COc1ccc2nc(-c3ccccc3)[nH]c(=O)c2c1	none
O=C(O)Cc1cccc(-c2ccccc2)c1	none (no result: aDG glyco act, CSN deneddyl inh, HNF4A DNA FP)
O=C1COc2ccc(C(=O)COC(=O)c3ccc(Cl)cc3[N+](=O)[O-])cc2N1	CSN deneddyl inh 77
CCCCNC(=O)C1CCCN1C(=O)Nc1ccc(Cl)cc1 (stereo not drawn)	none (no result: aDG glyco act, CSN deneddyl inh, HNF4A DNA FP)
CS(=O)(=O)N1CCN(c2ccc([N+](=O)[O-])c(NCc3ccccc3)c2)CC1	none
CCOC(=O)NC(=O)/C(C#N)=C/c1ccc(N(C)C)cc1	HNF4A DNA FP 56
CC(=O)C1=C(O)C2(C)c3c(O)c(C)c(O)c(C(C)=O)c3OC2CC1=O (stereo not drawn)	HNF4A DNA FP 51
CCCCCCc1cc2cc(S(=O)(=O)c3ccc(Cl)cc3)c(=O)oc2cc1O	none
O=C(N/N=C/c1sc2ccccc2c1O)c1cccc2ccccc12	HNF4A DNA FP 75
CC1(C(=O)Nc2cccc(-n3cnnn3)c2)Cc2ccccc2C(=O)O1 (stereo not drawn)	CSN deneddyl inh 101
CCOC(=O)c1c(NC(=O)c2cc(-c3ccc(O)cc3)on2)sc(C(C)=O)c1C	HNF4A DNA FP 154
O=C1C=C(Nc2ccccc2O)c2ccccc2C1=O	aDG glyco act 12 (no result: NR1D1 modulator)
Cc1cc(-n2c(=O)[nH]c(=O)n(C)c2=O)ccc1Oc1ccc(SC(F)(F)F)cc1	none (no result: aDG glyco act, CSN deneddyl inh, HNF4A DNA FP)
NC(=O)c1ccc[n+]([C@@H]2O[C@H](COP(=O)([O-])OP(=O)(O)OC[C@H]3O[C@@H](n4cnc5c(N)ncnc54)[C@H](O)[C@@H]3O)[C@@H](O)[C@H]2O)c1	none (no result: aDG glyco act, CSN deneddyl inh, HNF4A DNA FP)
CCCCc1ccc2nc(NC(=O)c3cccs3)sc2c1	none (no result: aDG glyco act, CSN deneddyl inh, HNF4A DNA FP)
Cc1ccc(-c2csc(NC(=O)CCNC(=O)c3ccco3)n2)cc1	HNF4A DNA FP 40
C#CCOCCOCCOCCNc1nc(N2CCN(C(=O)CCCCCCCCCCNC(=O)[C@H](CCCCN)n3cc(CCO)nn3)CC2)nc(N2CCN(C(=O)CCCCCCCCCCNC(=O)[C@H](CCCCN)n3cc(CCO)nn3)CC2)n1	CSN deneddyl inh 104 (no result: NR1D1 modulator)
CCOc1cc(/C=C2/SC(=S)N(CC3CCCO3)C2=O)ccc1O (stereo not drawn)	HNF4A DNA FP 42
C=CCN1C(=O)[C@@H](CC(=O)NCC2CCCCC2)[C@]2(C(=O)OCC)CCCCC/C=C/12	none (no result: aDG glyco act, CSN deneddyl inh, HNF4A DNA FP)
COc1ccc(/C=C/c2nc3sc4c(c3c(=O)o2)CCC4)cc1	none
Cc1cccc(N2CCN(C(=O)c3ccc4c(c3)NC(=O)C(CSCc3cccc(F)c3)N4)CC2C)c1 (stereo not drawn)	HNF4A DNA FP 81
O=C(O)CSc1cc(NS(=O)(=O)c2ccc(Br)cc2)c2ccccc2c1O	aDG glyco act 3.4
C#CCOCCOCCOCCNc1nc(N2CCN(C(=O)CCCCCCCCCCNC(=O)Cn3cc(CCCCCN)nn3)CC2)nc(N2CCN(C(=O)CCCCCCCCCCNC(=O)[C@H](CO)n3cc(CCCCCN)nn3)CC2)n1	HNF4A DNA FP 38 (no result: NR1D1 modulator)
CCN1/C(=C/C=C2/SC(=Nc3cccc4ncccc34)N(C)C2=O)Sc2ccccc21	CSN deneddyl inh 50
COc1ccccc1OCCOc1ccc(/C=C2/C(=N)N3OC(C)=CC3=NC2=O)cc1OC	CSN deneddyl inh 50
CCN1C(=O)C2(SC(NC(C)=O)=NN2C(C)=O)c2cc(C)ccc21 (stereo not drawn)	none
C#CCOCCOCCOCCNc1nc(N2CCN(C(=O)CCCCCCCCCCNC(=O)[C@H](CCCCN)n3cc(C)nn3)CC2)nc(N2CCN(C(=O)CCCCCCCCCCNC(=O)[C@@H]([C@H](C)CC)n3cc(CCCCCN)nn3)CC2)n1	CSN deneddyl inh 111 (no result: NR1D1 modulator)
CCn1c(Cc2cccs2)nnc1SCC(=O)Nc1cccc2ccccc12	none (no result: aDG glyco act, CSN deneddyl inh, HNF4A DNA FP)
CCN(CC)c1ccc(C(=O)O)cc1	none
CCCN1CCc2c(sc(NC(=O)c3ccc(S(=O)(=O)N4CCN(C(=O)OCC)CC4)cc3)c2C(N)=O)C1	aDG glyco act 12, CSN deneddyl inh 52, HNF4A DNA FP 92
COC(=O)[C@H](C(C)C)N1CCc2nnn(Cc3ccc(C)cc3)c2-c2cc(F)ccc2S1(=O)=O	none (no result: aDG glyco act, CSN deneddyl inh, HNF4A DNA FP)
CC(=NNC(=O)CSc1nnc(-c2ccc(C(C)(C)C)cc2)n1-c1ccccc1)c1cccc2ccccc12	none (no result: aDG glyco act, CSN deneddyl inh, HNF4A DNA FP)
COC(=O)C1=CC(=O)C=C(OC)[C@@]12Oc1cc(C)cc(OC)c1C2=O	none (no result: aDG glyco act, CSN deneddyl inh, HNF4A DNA FP)
